Results reported in article PMC3280409 (Analytical and Bioanalytical Chemistry, 2012).
Structures can show the parent of a compound that is named as a salt. d = 2'-deoxy (DNA); r = 2'-OH (RNA)

B1: MBNL1-FL: full length recombinant MBNL1 protein (protein, UniProt Q9NR56 1-388, looked up)
chain: MAVSVTPIRDTKWLTLEVCREFQRGTCSRPDTECKFAHPSKSCQVENGRVIACFDSLKGRCSRENCKYLHPPPHLKTQLEINGRNNLIQQKNMAMLAQQMQLANAMMPGAPLQPVPMFSVAPSLATNASAAAFNPYLGPVSPSLVPAEILPTAPMLVTGNPGVPVPAAAAAAAQKLMRTDRLEVCREYQRGNCNRGENDCRFAHPADSTMIDTNDNTVTVCMDYIKGRCSREKCKYFHPPAHLQAKIKAAQYQVNQAAAAQAAATAAAMTQSAVKSLKRPLEATFDLGIPQAVLPPLPKRPALEKTNGATAVFNTGIFQYQQALANMQLQQHTAFLPPVPMVHGATPATVSAATTSATSVPFAATATANQIPIISAEHLTSHKYVTQM
modifications: full-length

Key:
[1] = molecular target: MBNL1-His6/Biot-(CUG)12 binding; test: HTRF binding assay of MBNL1-His6 and Biot-; conditions: for IC50: read-out: IC50 (μM) HTRF, hit confirmation, 12-point 1:3 titration, 0.3 nM – 57.5 μM, 1536-well, duplicates
Outline: (§1)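 Recombinant MBNL1-His6 (IPTG-induced, Ni-agarose purified, desalted, purity-corrected by SYPRO-stained gel) at 20 nM with 20 nM Biot-(CUG)12. Read after 60 min at room temperature, in duplicate points. IC50 from dose-response inhibition fits of three independent experiments.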

[2] = test system: MBNL1-His6/Biot-(CUG)12 binding; test: AlphaScreen binding assay of MBNL1-His6 and Biot-; conditions: 1536-well format, 4 ul final volume
Outline: as §1

(CUG)20 RNA = test: RNA degradation assay; format: biochemical; conditions: 30 min, assay buffer, 37°C, varying compound concentrations (NF449 up to 800 μM)
Outline: (§2)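 5′-32P-labelled RNA was gel-purified, denatured at 85°C for 1 min and slow-cooled to 37°C. At 100 pM it was incubated with varying test compound concentrations in Tris-HCl pH 8.0/NaCl/KCl/MgCl2 assay buffer for 30 min at 37°C. The reaction was stopped with 7.5 M urea/20 mM EDTA and analysed on denaturing 12% PAGE.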

(CAG)20 RNA = test: RNA degradation assay; format: biochemical; conditions: 30 min, assay buffer, 37°C, varying compound concentrations (NF449 up to 800 μM)
Outline: as §2

(CUG)109 transcript = test: Filter binding assay of MBNL1 constructs to; conditions: read-out: KD, (CUG)109 binding affinity
Outline: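 5′-32P-labelled RNA was denatured at 85°C for 1 min and slow-cooled to 37°C in Tris-HCl pH 8.0/NaCl/KCl/MgCl2 assay buffer. It was incubated with full-length or truncated recombinant MBNL1 for 30 min at 37°C, then captured on a nitrocellulose/Hybond N+ sandwich by slot-blot. Kd came from a one-site binding model over three independent experiments.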

Row | Molecule | IC50 [1] | other results
1 | CCCN1C[C@H](CSC)C[C@@H]2c3cccc4[nH]cc(c34)C[C@H]21 [Pergolide methanesulfonate] | 24.8 µM | –
2 | Cn1ccc2cc(NC(=O)Nc3cccnc3)ccc21 [SB 200646 HCl] | 55.7 µM | –
3 | CN1C[C@H](CNC(=O)OCc2ccccc2)C[C@@H]2c3cccc4c3c(cn4C)C[C@H]21 [Metergoline] | 52 µM | –
4 | ssCAG-21: unlabeled mixed RNA/DNA oligo, sequence 5′-rUrArGrCrArGrCrArGrCrArGrCrArGrCrArGrCTT; positive control competitive inhibitor (UAGCAGCAGCAGCAGCAGCTT; sugars from the 5' end r19 d2, backbone not given here) | – | IC50 of inhibition of MBNL1-(CUG)12 binding, AlphaScreen [2]: comparable to those obtained from the 384-well assays; IC50 of inhibition of MBNL1-(CUG)12 binding, HTRF ([1]; 1536-well format, 4 ul final volume): comparable to those obtained from the 384-well assays
5 | Cl.Cl.Oc1ccc2c3c1O[C@H]1c4[nH]c5c(c4C[C@@]4(O)[C@@H](C2)N(CC2CC2)CC[C@]314)C[C@@]1(O)[C@H]2Cc3ccc(O)c4c3[C@@]1(CCN2CC1CC1)[C@H]5O4 [nor-Binaltorphimine dihydrochloride] | 21.9 µM | RNA degradation of (CUG)20 ((CUG)20 RNA): significant RNA degradation; RNA degradation of (CAG)20 ((CAG)20 RNA): significant RNA degradation
6 | O=C(Nc1cc(C(=O)Nc2ccc(S(=O)(=O)O)cc2S(=O)(=O)O)cc(C(=O)Nc2ccc(S(=O)(=O)O)cc2S(=O)(=O)O)c1)Nc1cc(C(=O)Nc2ccc(S(=O)(=O)O)cc2S(=O)(=O)O)cc(C(=O)Nc2ccc(S(=O)(=O)O)cc2S(=O)(=O)O)c1 [NF449 octasodium salt] | 31 µM | –
7 | CC(O)C(C)OC(=O)[C@@H]1C[C@@H]2c3cccc4c3c(cn4C(C)C)C[C@H]2N(C)C1 (some centres unmarked) [LY-53,857 maleate] | 38 µM | –
8 | B1 | – | Kd ((CUG)109 transcript): 0.00692 ± 0.00078 µM
